Laboratory results taken from ChEMBL document CHEMBL1909613, “Synthesis and biological activity of new bispyridinium salts of 4,4'-bispyridyl-5,5'-perfluoroalkyl-2,2'-bisoxazoles” (Eur J Med Chem, 2011).

How the values were obtained:
[1] = test system: HT-29; assay: Cytotoxicity against human HT-29 cells after 72 hrs by MTT assay; format: functional, cell-based
In short: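 HT-29 cells grown in DMEM with 10% FBS at 37 °C, 95% humidity, 5% CO2. Seeded and held 24 h, then exposed to increasing concentrations in fresh medium for 72 h, quadruplicate wells per concentration. Viability by MTT absorbance at 595 nm. IC50 from a plot of log OD versus log drug concentration.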

[2] = target: Choline kinase alpha (Homo sapiens, UniProt P35790); assay: Inhibition of recombinant human Choline kinase alpha using [methyl-14C]choline chloride as substrate after 30 mins by autoradiography
Sequence of Choline kinase alpha (P35790 whole entry): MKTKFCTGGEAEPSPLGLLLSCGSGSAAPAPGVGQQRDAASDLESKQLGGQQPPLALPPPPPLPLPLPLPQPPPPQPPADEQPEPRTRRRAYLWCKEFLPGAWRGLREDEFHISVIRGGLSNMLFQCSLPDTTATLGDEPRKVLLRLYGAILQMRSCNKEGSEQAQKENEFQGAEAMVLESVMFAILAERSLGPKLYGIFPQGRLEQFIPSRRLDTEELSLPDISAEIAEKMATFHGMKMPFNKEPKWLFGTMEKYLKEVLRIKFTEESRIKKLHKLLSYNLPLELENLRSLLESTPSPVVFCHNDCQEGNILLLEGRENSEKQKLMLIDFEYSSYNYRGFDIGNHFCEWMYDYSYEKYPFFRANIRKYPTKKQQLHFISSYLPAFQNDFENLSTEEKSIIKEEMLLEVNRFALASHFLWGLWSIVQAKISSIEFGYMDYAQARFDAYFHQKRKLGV
In short: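 Extracts from cells expressing recombinant human ChoK were incubated 30 min at 37 °C in 100 mM Tris pH 8, 10 mM MgCl2, 10 mM ATP and [methyl-14C]choline chloride. Reaction stopped on ice with 500 mM EDTA. Choline and phosphocholine were separated by silica TLC (0.9% NaCl:methanol:ammonium hydroxide 50:70:5) and quantified by electronic autoradiography. IC50 came from a Hill-equation least-squares fit of PCho/(PCho+Cho) versus inhibitor concentration.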

| SMILES | IC50 [2] [µM] | IC50 ([1]; Homo sapiens, HT-29, 72 h) [µM] | IC50 ([1]; ht-29) [µM] |
| --- | --- | --- | --- |
| FC(F)(F)c1oc(-c2ccc(C(c3ccc(-c4nc(-c5cc[n+](CCCl)cc5)c(C(F)(F)F)o4)cc3)(C(F)(F)F)C(F)(F)F)cc2)nc1-c1cc[n+](CCCl)cc1 | 12.5 | 13.8 |  |
| CN(C)C(=O)C[n+]1ccc(-c2nc(-c3ccc(C(c4ccc(-c5nc(-c6cc[n+](CC(=O)N(C)C)cc6)c(C(F)(F)F)o5)cc4)(C(F)(F)F)C(F)(F)F)cc3)oc2C(F)(F)F)cc1 | 6.15 | > 20 |  |
| CN(C)C(=O)C[n+]1ccc(-c2nc(-c3ccc(-c4ccc(-c5nc(-c6cc[n+](CC(=O)N(C)C)cc6)c(C(F)(F)F)o5)cc4)cc3)oc2C(F)(F)F)cc1 | 0.3 | 4 |  |
| FC(F)(F)C(F)(F)C(F)(F)c1oc(-c2ccc(C(c3ccc(-c4nc(-c5cc[n+](CCCl)cc5)c(C(F)(F)C(F)(F)C(F)(F)F)o4)cc3)(C(F)(F)F)C(F)(F)F)cc2)nc1-c1cc[n+](CCCl)cc1 | 11.6 | 15.5 |  |
| OCC[n+]1ccc(-c2nc(-c3ccc(-c4ccc(-c5nc(-c6cc[n+](CCO)cc6)c(C(F)(F)C(F)(F)C(F)(F)F)o5)cc4)cc3)oc2C(F)(F)C(F)(F)C(F)(F)F)cc1 | 17.3 | 2.26 |  |
| OCC[n+]1ccc(-c2nc(-c3ccc(C(c4ccc(-c5nc(-c6cc[n+](CCO)cc6)c(C(F)(F)C(F)(F)F)o5)cc4)(C(F)(F)F)C(F)(F)F)cc3)oc2C(F)(F)C(F)(F)F)cc1 [listing 1 of 2 here] | 4.2 |  | 7.7 |
| CN(C)C(=O)C[n+]1ccc(-c2nc(-c3ccc(-c4ccc(-c5nc(-c6cc[n+](CC(=O)N(C)C)cc6)c(C(F)(F)C(F)(F)F)o5)cc4)cc3)oc2C(F)(F)C(F)(F)F)cc1 | 2 |  | 5.5 |
| FC(F)(F)C(F)(F)c1oc(-c2ccc(C(c3ccc(-c4nc(-c5cc[n+](CCCl)cc5)c(C(F)(F)C(F)(F)F)o4)cc3)(C(F)(F)F)C(F)(F)F)cc2)nc1-c1cc[n+](CCCl)cc1 | 14.2 | 9.3 |  |
| OCC[n+]1ccc(-c2nc(-c3ccc(-c4ccc(-c5nc(-c6cc[n+](CCO)cc6)c(C(F)(F)F)o5)cc4)cc3)oc2C(F)(F)F)cc1 [listing 2 of 2 here] | 23.8 | 1.5 |  |
| OCC[n+]1ccc(-c2nc(-c3ccc(-c4ccc(-c5nc(-c6cc[n+](CCO)cc6)c(C(F)(F)C(F)(F)F)o5)cc4)cc3)oc2C(F)(F)C(F)(F)F)cc1 | 9.65 | 0.84 |  |

Continued, in another order:

| IC50 [2] [µM] | SMILES | IC50 ([1]; Homo sapiens, HT-29, 72 h) [µM] | IC50 ([1]; ht-29) [µM] |
| --- | --- | --- | --- |
| 1.35 | CN(C)C(=O)C[n+]1ccc(-c2nc(-c3ccc(-c4nc(-c5cc[n+](CC(=O)N(C)C)cc5)c(C(F)(F)F)o4)cc3)oc2C(F)(F)F)cc1 | > 50 |  |
| 15 | CN(C)C(=O)C[n+]1ccc(-c2nc(-c3ccc(-c4nc(-c5cc[n+](CC(=O)N(C)C)cc5)c(C(F)(F)C(F)(F)F)o4)cc3)oc2C(F)(F)C(F)(F)F)cc1 | > 50 |  |
| 4.25 | CN(C)C(=O)C[n+]1ccc(-c2nc(-c3ccc(-c4ccc(-c5nc(-c6cc[n+](CC(=O)N(C)C)cc6)c(C(F)(F)C(F)(F)C(F)(F)F)o5)cc4)cc3)oc2C(F)(F)C(F)(F)C(F)(F)F)cc1 | 2.5 |  |
| 13.5 | OCC[n+]1ccc(-c2nc(-c3ccc(C(c4ccc(-c5nc(-c6cc[n+](CCO)cc6)c(C(F)(F)C(F)(F)C(F)(F)F)o5)cc4)(C(F)(F)F)C(F)(F)F)cc3)oc2C(F)(F)C(F)(F)C(F)(F)F)cc1 | 6.35 |  |
| > 20 | OCC[n+]1ccc(-c2nc(-c3ccc(-c4ccc(-c5nc(-c6cc[n+](CCO)cc6)c(C(F)(F)F)o5)cc4)cc3)oc2C(F)(F)F)cc1 [listing 1 of 2 here] |  | 1.85 |
| 4.4 | OCC[n+]1ccc(-c2nc(-c3ccc(C(c4ccc(-c5nc(-c6cc[n+](CCO)cc6)c(C(F)(F)C(F)(F)F)o5)cc4)(C(F)(F)F)C(F)(F)F)cc3)oc2C(F)(F)C(F)(F)F)cc1 [listing 2 of 2 here] | 6 |  |
